Source: ChEMBL document CHEMBL3227958, “A preliminary structure-activity study of the mixed-function oxidase inhibitor 7,8-benzoflavone” (J Med Chem, 1979)

Columns and labels:
[1] = Inhibition of benzo(alpha)pyrene monooxygenase in phenobarbital-treated Sprague-Dawley rat liver microsomes using [3H]benzo(alpha)pyrene as substrate after 15 mins by liquid scintillation spectrometry; details: read-out: I50
Procedure, shortened: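 Microsomes came from male Sprague-Dawley rats (60-80 g) given phenobarbital 80 mg/kg ip in saline on 3 days, then starved 24 h. The assay used 0.400 mg/mL protein, NADP/glucose 6-phosphate/G6PDH and 60 μM [3H]benzo[a]pyrene for 15 min at 37 °C. Hexane/alkali extraction was followed by scintillation counting, minus an ethanolic-NaOH-treated microsome blank. I50 used ≥4 inhibitor concentrations, log-dose plot, three replicates.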

[2] = Inhibition of benzo(alpha)pyrene monooxygenase in 3-methylcholanthrene-treated Sprague-Dawley rat liver microsomes using [3H]benzo(alpha)pyrene as substrate after 15 mins by liquid scintillation spectrometry; details: read-out: I50
Procedure, shortened: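 Liver microsomes from male Sprague-Dawley rats (60-80 g) given 3-methylcholanthrene 20 mg/kg ip in corn oil on 2 days, then starved 24 h. Run with 0.200 mg/mL protein, NADPH-generating system and 60 μM [3H]benzo[a]pyrene for 15 min at 37 °C. Hydroxylated products were taken into alkali and counted. I50 came from log concentration vs % activity, with at least four concentrations and triplicates.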

[3] = Stimulation of benzo(alpha)pyrene monooxygenase in phenobarbital-treated Sprague-Dawley rat liver microsomes using [3H]benzo(alpha)pyrene as substrate at 100 uM after 15 mins by liquid scintillation spectrometry; type: ADME; details: 0.25 h
Procedure, shortened: (§1)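 Single-concentration change in benzo[a]pyrene oxidation versus solvent controls, using phenobarbital-induced male Sprague-Dawley rat liver microsomes at 0.400 mg/mL protein. Conditions: 60 μM [3H]benzo[a]pyrene, NADPH-generating system, 15 min at 37 °C. Termination used ethanolic NaOH, then hexane extraction and scintillation counting of the lower phase, corrected with an ethanolic-NaOH-treated microsome blank. Three replicates.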

[4] = system: benzo(alpha)pyrene monooxygenase; experiment: Inhibition of benzo(alpha)pyrene monooxygenase in 3-methylcholanthrene-treated Sprague-Dawley rat liver microsomes using [3H]benzo(alpha)pyrene as substrate at 100 uM after 15 mins by liquid scintillation spectrometry; details: liver microsomes from 3-methylcholanthrene-treated rats, probe [3H]benzo(alpha)pyrene
Procedure, shortened: (§2)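 Percent inhibition or stimulation was measured at the single stated inhibitor concentration, relative to solvent-only controls. Hepatic microsomes were from 3-methylcholanthrene-pretreated male Sprague-Dawley rats, used at 0.200 mg/mL protein with an NADPH-generating system. Substrate was 60 μM [3H]benzo[a]pyrene, incubated 15 min at 37 °C. The reaction was stopped with NaOH in 80% ethanol, hexane-extracted, and the aqueous phase counted. Triplicate samples.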

[5] = system: benzo(alpha)pyrene monooxygenase; experiment: Inhibition of benzo(alpha)pyrene monooxygenase in phenobarbital-treated Sprague-Dawley rat liver microsomes using [3H]benzo(alpha)pyrene as substrate at 100 uM after 15 mins by liquid scintillation spectrometry; details: liver microsomes from phenobarbital-treated rats, probe [3H]benzo(alpha)pyrene; procedure, shortened: as §1
[6] = Stimulation of benzo(alpha)pyrene monooxygenase in phenobarbital-treated Sprague-Dawley rat liver microsomes using [3H]benzo(alpha)pyrene as substrate at 99 uM after 15 mins by liquid scintillation spectrometry; type: ADME; details: 0.25 h; procedure, shortened: as §1
[7] = system: benzo(alpha)pyrene monooxygenase; experiment: Inhibition of benzo(alpha)pyrene monooxygenase in 3-methylcholanthrene-treated Sprague-Dawley rat liver microsomes using [3H]benzo(alpha)pyrene as substrate at 99 uM after 15 mins by liquid scintillation spectrometry; details: liver microsomes from 3-methylcholanthrene-treated rats, probe [3H]benzo(alpha)pyrene; procedure, shortened: as §2
[8] = system: benzo(alpha)pyrene monooxygenase; experiment: Inhibition of benzo(alpha)pyrene monooxygenase in phenobarbital-treated Sprague-Dawley rat liver microsomes using [3H]benzo(alpha)pyrene as substrate at 104 uM after 15 mins by liquid scintillation spectrometry; details: liver microsomes from phenobarbital-treated rats, probe [3H]benzo(alpha)pyrene; procedure, shortened: as §1
[9] = system: benzo(alpha)pyrene monooxygenase; experiment: Inhibition of benzo(alpha)pyrene monooxygenase in phenobarbital-treated Sprague-Dawley rat liver microsomes using [3H]benzo(alpha)pyrene as substrate at 99 uM after 15 mins by liquid scintillation spectrometry; details: liver microsomes from phenobarbital-treated rats, probe [3H]benzo(alpha)pyrene; procedure, shortened: as §1
[10] = Stimulation of benzo(alpha)pyrene monooxygenase in phenobarbital-treated Sprague-Dawley rat liver microsomes using [3H]benzo(alpha)pyrene as substrate at 200 uM after 15 mins by liquid scintillation spectrometry; type: ADME; details: 0.25 h; procedure, shortened: as §1
[11] = Stimulation of benzo(alpha)pyrene monooxygenase in 3-methylcholanthrene-treated Sprague-Dawley rat liver microsomes using [3H]benzo(alpha)pyrene as substrate at 200 uM after 15 mins by liquid scintillation spectrometry; type: ADME; details: 0.25 h; procedure, shortened: as §2
[12] = Stimulation of benzo(alpha)pyrene monooxygenase in phenobarbital-treated Sprague-Dawley rat liver microsomes using [3H]benzo(alpha)pyrene as substrate at 98 uM after 15 mins by liquid scintillation spectrometry; type: ADME; details: 0.25 h; procedure, shortened: as §1

IC50 [1] | IC50 [2] | SMILES | also measured
> 100 µM | 10 µM | O=c1cc(-c2ccccc2)oc2c1ccc1ccccc12 [ALPHA-NAPHTHOFLAVONE] | Activity [3]: 21%
82 µM | 31 µM | Nc1cc2c(=O)cc(-c3ccccc3)oc2c2ccccc12 | –
> 100 µM | > 100 µM | O=c1c(-c2ccccc2)coc2c1ccc1ccccc12 | inhibition at 0.25 h, 100 µM [4]: 18%; Activity [3]: 6%
> 100 µM | > 100 µM | COc1ccc(-c2cc(=O)c3ccc4ccccc4c3o2)cc1 | inhibition at 0.25 h, 100 µM [4]: 46%; inhibition at 0.25 h, 100 µM [5]: 0%
> 99 µM | > 99 µM | O=c1cc(-c2ccc([N+](=O)[O-])cc2)oc2c1ccc1ccccc12 | Activity [6]: 33%; inhibition at 0.25 h, 99 µM [7]: 0%
> 97 µM | > 97 µM | O=c1cc(-c2ccccc2)oc2c1cc(Br)c1ccccc12 | –
> 104 µM | > 104 µM | c1ccc(-c2cc3ccc4ccccc4c3o2)cc1 | inhibition at 0.25 h, 104 µM [8]: 34%
> 99 µM | 13 µM | O=c1cc(-c2ccc(Cl)cc2)oc2c1ccc1ccccc12 | inhibition at 0.25 h, 99 µM [9]: 0%
> 100 µM | 13 µM | COc1ccccc1-c1cc(=O)c2ccc3ccccc3c2o1 | inhibition at 0.25 h, 100 µM [5]: 34%
> 200 µM | > 200 µM | O=c1cc(-c2ccccc2)oc2c1cc([N+](=O)[O-])c1ccccc12 | Activity [10]: 43%; Activity [11]: 34%
> 98 µM | 11 µM | COc1cccc(-c2cc(=O)c3ccc4ccccc4c3o2)c1 | Activity [12]: 9%
> 100 µM | 11 µM | O=c1cc(-c2ccc3ccccc3c2)oc2c1ccc1ccccc12 | inhibition at 0.25 h, 100 µM [5]: 0%
> 100 µM | > 100 µM | O=c1cc(-c2cccc([N+](=O)[O-])c2)oc2c1ccc1ccccc12 | inhibition at 0.25 h, 100 µM [4]: 36%; Activity [3]: 42%
